Source: PubChem
M5 ag – agonists of human muscarinic M5 receptor (CHRM5); P08912; CHO-K1 hM5 cells, Fluo-8 calcium fluorescence; 0% DMSO wells, 100% maximal acetylcholine response; activation, % at 3 µM; actives 0.19% (n = 360,000); AID 624037;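 active = activation above the run's mean over test compounds plus 3 SD, cut at about 23% in these data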;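 also: signal is peak over basal fluorescence ratio across the kinetic read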
Target sequence (P08912 whole entry, looked up): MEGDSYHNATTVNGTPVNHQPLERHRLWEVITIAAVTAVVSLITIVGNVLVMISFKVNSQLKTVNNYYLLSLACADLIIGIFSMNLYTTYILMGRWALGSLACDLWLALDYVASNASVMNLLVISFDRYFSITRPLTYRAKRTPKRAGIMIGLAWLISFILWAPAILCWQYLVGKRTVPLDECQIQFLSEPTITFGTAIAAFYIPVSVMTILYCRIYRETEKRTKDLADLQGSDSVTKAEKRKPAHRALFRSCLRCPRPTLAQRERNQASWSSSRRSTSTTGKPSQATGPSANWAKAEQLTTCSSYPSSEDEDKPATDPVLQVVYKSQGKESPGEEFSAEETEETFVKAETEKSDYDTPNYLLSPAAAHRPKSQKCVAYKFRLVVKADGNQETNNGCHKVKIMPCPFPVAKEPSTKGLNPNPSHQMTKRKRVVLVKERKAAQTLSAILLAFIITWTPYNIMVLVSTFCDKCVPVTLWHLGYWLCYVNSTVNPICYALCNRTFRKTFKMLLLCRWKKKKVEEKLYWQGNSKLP
M5 antag – blocks acetylcholine activation of human M5 receptor; P08912; CHO-hM5 cells, Fluo-8 calcium fluorescence, ACh EC80; inhibition, % at 3 µM; actives 0.59% (n = 360,000);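 active = inhibition above a per-plate cutoff, the mean of that plate's test compounds plus 3 SD, cut at about 27% in these data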
M4 ag – CHRM4 agonism in calcium assay. activation, % at 3 µM. actives 0.14% (n = 360,000). CHO-K1 hM4/Gqi5, Fluo-8 calcium fluorescence; vehicle 0%, full acetylcholine response 100%. P08173;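 active = activation above the run mean over all test wells plus 3 SD, cut at about 32% in these data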;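 also: peak over basal fluorescence ratio per well then scaled between controls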
CHRM4 antagonist – antagonists of human muscarinic M4 receptor (CHRM4); P08173; CHO-hM4 cells, ACh EC80, Fluo-8 calcium fluorescence; inhibition, % at 3 µM; actives 0.73% (n = 360,000); AID 624125;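 active = inhibition above its plate's cutoff, the mean inhibition of sample wells plus 3 SD, cut at about 27% in these data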
CHRM4 PAM – potentiates acetylcholine response at human M4 receptor. CHO-K1 hM4/Gqi5, Fluo-8 calcium fluorescence, ACh EC20; 0% = ACh EC20, 100% = maximal ACh. activation, % at 3 µM. actives 0.4% (n = 360,000);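 active = activation above its plate's cutoff, the mean activation of sample wells plus 3 SD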
M5 PAM – positive allosteric modulators of human muscarinic M5 receptor; P08912; CHO-K1 hM5, Fluo-8 calcium, ACh EC20 PAM; 0% = ACh EC20, 100% = ACh EC100; actives 0.3% (n = 360,000); AID 624038; activation, % at 3 µM;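 active = activation above the run cutoff, the mean activation of all test compounds plus 3 SD, cut at about 18% in these data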
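System: CHO-K1 cell line with stable human muscarinic M5 receptor expression | Also added: EC20 acetylcholine as agonist stimulus | Compound: One concentration, 3 µM final (nominal) | Timing: Fluo-8 loading 80 min at 37 °C plus 30 min room temperature | Measured by: Fluo-8 calcium dye fluorescence, kinetic read | Read-out basis: % activation, ACh-normalized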
Numbers stand for hits. Only some compounds are listed: those with a hit (about 1.8% of all), similar ones and a draw of the others.

What do the screens show for `CCOc1cccc(-c2c(C(=O)N/N=C/c3cccnc3)nnn2-c2nonc2N)c1`?
M5 ag: inactive; M5 antag: inactive; M4 ag: inactive; CHRM4 antagonist: inactive; CHRM4 PAM: inactive; M5 PAM: inactive

Results for O=C(NCc1ccccc1)NC(=O)c1ccc(Cl)cc1 ?
M5 ag: inactive; M5 antag: inactive; M4 ag: inactive; CHRM4 antagonist: inactive; CHRM4 PAM: inactive; M5 PAM: 19

What do the screens show for `O=C1CCC(=O)N1N1C(=O)C2C3c4ccccc4C(c4ccccc43)C2C1=O` (stereo unspecified)?
M5 ag: inactive; M5 antag: inactive; M4 ag: inactive; CHRM4 antagonist: inactive; CHRM4 PAM: inactive; M5 PAM: 22

How did Cc1ccc(C(c2sc3nc(C)nn3c2O)N2CCN(c3ccccc3F)CC2)cc1 (stereo unspecified) do in these assays?
M5 ag: inactive; M5 antag: inactive; M4 ag: inactive; CHRM4 antagonist: inactive; CHRM4 PAM: inactive; M5 PAM: 19

How did Cc1ccc(C(=O)N2CCN(c3ccccn3)CC2)cc1C do in these assays?
M5 ag: inactive; M5 antag: inactive; M4 ag: inactive; CHRM4 antagonist: inactive; CHRM4 PAM: 15; M5 PAM: inactive

What do the screens show for `O=C1C=CC2C3C(=O)N(c4ccccc4)C(=O)C3C1N2Cc1ccccc1` (stereo unspecified)?
M5 ag: inactive; M5 antag: inactive; M4 ag: inactive; CHRM4 antagonist: 30.8; CHRM4 PAM: inactive; M5 PAM: inactive

How did COc1cc(NC(=O)c2cc3ccccc3cc2O)c(OC)cc1Cl do in these assays?
M5 ag: inactive; M5 antag: inactive; M4 ag: inactive; CHRM4 antagonist: inactive; CHRM4 PAM: inactive; M5 PAM: inactive

What do the screens show for `O=C(NC1CCCCC1)C(c1ccccc1)N1CCCC1` (stereo unspecified)?
M5 ag: inactive; M5 antag: inactive; M4 ag: inactive; CHRM4 antagonist: 46; CHRM4 PAM: inactive; M5 PAM: inactive

What do the screens show for `CC1CCCN(S(=O)(=O)c2ccc(NC(=O)C3CCN(C(=O)c4ccco4)CC3)cc2)C1` (stereo unspecified)?
M5 ag: inactive; M5 antag: inactive; M4 ag: inactive; CHRM4 antagonist: inactive; CHRM4 PAM: inactive; M5 PAM: inactive

Results for Cc1n[nH]c(C)c1N1C(=O)c2cccc3c(N4CCCCCC4)ccc(c23)C1=O ?
M5 ag: 76; M5 antag: 54; M4 ag: 85; CHRM4 antagonist: 41; CHRM4 PAM: inactive; M5 PAM: inactive

What do the screens show for `CS(=O)(=O)c1cc([N+](=O)[O-])c(Sc2nc3ccccc3[nH]2)c([N+](=O)[O-])c1`?
M5 ag: inactive; M5 antag: inactive; M4 ag: inactive; CHRM4 antagonist: 38.1; CHRM4 PAM: inactive; M5 PAM: inactive

What do the screens show for `O=C(C[n+]1cc(-c2ccc(Cl)c(Cl)c2)n2c1CCC2)N1c2ccccc2Sc2ccccc21`?
M5 ag: inactive; M5 antag: 100; M4 ag: inactive; CHRM4 antagonist: 98; CHRM4 PAM: inactive; M5 PAM: inactive

How did O=C(CCN1CCN(CCO)CC1)Nc1ccc(OCc2ccccc2)cc1 do in these assays?
M5 ag: inactive; M5 antag: inactive; M4 ag: inactive; CHRM4 antagonist: inactive; CHRM4 PAM: inactive; M5 PAM: inactive

How did CCOc1ccc(N2CC(C(=O)NC3CCCCCC3)CC2=O)cc1 (stereo unspecified) do in these assays?
M5 ag: inactive; M5 antag: inactive; M4 ag: inactive; CHRM4 antagonist: inactive; CHRM4 PAM: inactive; M5 PAM: inactive

What do the screens show for `CN1CC(=O)N(CC(=O)Nc2ccc(F)cc2)c2ccccc2C1=O`?
M5 ag: inactive; M5 antag: inactive; M4 ag: inactive; CHRM4 antagonist: inactive; CHRM4 PAM: inactive; M5 PAM: 40

Results for c1ccc(CCCN2CCOCC2)cc1 ?
M5 ag: inactive; M5 antag: inactive; M4 ag: inactive; CHRM4 antagonist: inactive; CHRM4 PAM: 17; M5 PAM: inactive

Results for O=C(c1ccc(CSc2nc3ccncc3[nH]2)cc1)N1CCN(c2cccc(Cl)c2)CC1 ?
M5 ag: inactive; M5 antag: 35.5; M4 ag: inactive; CHRM4 antagonist: inactive; CHRM4 PAM: inactive; M5 PAM: inactive

What do the screens show for `O=c1c2ccccc2nc(/C=C/c2ccccc2)n1CCCO`?
M5 ag: inactive; M5 antag: inactive; M4 ag: inactive; CHRM4 antagonist: inactive; CHRM4 PAM: inactive; M5 PAM: inactive

How did Cc1ccc(S(=O)(=O)N(C)c2ccc(C(=O)N(C)Cc3nc4ccccc4c(=O)[nH]3)cc2)cc1 do in these assays?
M5 ag: inactive; M5 antag: inactive; M4 ag: inactive; CHRM4 antagonist: inactive; CHRM4 PAM: inactive; M5 PAM: inactive

Results for Cc1cccc(NC(=O)c2ccc3c(c2)C(=O)N(c2ccccc2C)C3=O)n1 ?
M5 ag: inactive; M5 antag: inactive; M4 ag: inactive; CHRM4 antagonist: inactive; CHRM4 PAM: inactive; M5 PAM: inactive

Results for Cc1cccc2c1NC(=O)/C2=C\C(=O)c1cccs1 ?
M5 ag: inactive; M5 antag: inactive; M4 ag: inactive; CHRM4 antagonist: inactive; CHRM4 PAM: inactive; M5 PAM: inactive

Results for COc1ccc(C(CNC(=O)c2ccc(NS(=O)(=O)c3ccc(F)c(C)c3)cc2)N2CCCC2)cc1 (stereo unspecified) ?
M5 ag: inactive; M5 antag: inactive; M4 ag: inactive; CHRM4 antagonist: 28; CHRM4 PAM: inactive; M5 PAM: inactive

How did CC(=O)Nc1ccccc1OCCCN1CCC(C(O)(c2ccccc2)c2ccccc2)CC1 do in these assays?
M5 ag: inactive; M5 antag: inactive; M4 ag: inactive; CHRM4 antagonist: inactive; CHRM4 PAM: inactive; M5 PAM: inactive

Results for CSc1ccc(C=NNc2ccc(S(=O)(=O)Nc3ccccc3C(=O)O)cc2[N+](=O)[O-])cc1 ?
M5 ag: inactive; M5 antag: inactive; M4 ag: inactive; CHRM4 antagonist: inactive; CHRM4 PAM: inactive; M5 PAM: inactive

What do the screens show for `Cc1ccc(-c2csc(N/N=C/c3ccco3)n2)cc1`?
M5 ag: inactive; M5 antag: inactive; M4 ag: inactive; CHRM4 antagonist: inactive; CHRM4 PAM: inactive; M5 PAM: inactive

What do the screens show for `COc1ccc(S(=O)(=O)N(C)C[C@@H]2OCc3cnnn3CCCC(=O)N([C@@H](C)CO)C[C@@H]2C)cc1`?
M5 ag: inactive; M5 antag: inactive; M4 ag: inactive; CHRM4 antagonist: inactive; CHRM4 PAM: 19; M5 PAM: inactive

Results for O=C(Nc1cc(S(=O)(=O)N2CCCCC2)ccc1Cl)c1ccccc1NS(=O)(=O)c1ccc(F)cc1 ?
M5 ag: inactive; M5 antag: 30; M4 ag: inactive; CHRM4 antagonist: inactive; CHRM4 PAM: inactive; M5 PAM: inactive

How did O=C(N/N=C/c1ccccc1)C(=O)N/N=C/c1ccccc1 do in these assays?
M5 ag: inactive; M5 antag: inactive; M4 ag: inactive; CHRM4 antagonist: inactive; CHRM4 PAM: inactive; M5 PAM: inactive
